Assay outcomes (PubChem)
TLR4 MyD88 comp: blocks binding of human TLR4 to MyD88. 0.18% of 200,000 active. inhibition, % at 8.4 µM. HeLa CL3-4 TLR4/MyD88 BLA complementation, FRET ratio; in the data active = inhibition above about 25%;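 note: 0% = vehicle and 100% = reference inhibitor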
ABHD5 PLIN5 PPI: ABHD5-PLIN5 protein interaction inhibition | Q00G26+Q8WTS1 | Split G. princeps luciferase complementation, luminescence, 4 h | inhibition, % at 4 µM | 0.78% of 360,000 active | AID 602281;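 active = inhibition above the mean inhibition across every tested compound plus 3 SD, cut at about 22% in these data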;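 note: 0% = DMSO only wells and the 100% control is not disclosed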
NOD2 RIPK2 PPI: NOD2-RIPK2 protein interaction inhibition; O43353; CHO BLA complementation NOD2-RIPK2, CCF4 ratio; inhibition, % at 4.98 µM; 0.38% of 360,000 active; AID 624267; in the data active = inhibition above about 21%;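 note: 0% = vehicle only and 100% = reference blocker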
B2AR ag: activates human beta-2 adrenergic receptor causing internalization; Am2.2-beta2AR cells, FAP receptor internalization, flow cytometry; response, % (test concentration not listed); 0.43% of 340,000 active; P07550; AID 504454;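 active = response above a set limit, near 3 SD of response in nonfluorescent compounds, cut at about 42% in these data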
Dynein transport: dynein cargo transport inhibition | z-score, hits read low | 0.47% of 220,000 active | AID 1381 | 3617.4 mouse cells, GR-EGFP nuclear translocation imaging; test concentration mostly 20 µM; stimulated with dexamethasone, 1 µM; hits give low values;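 active = plate z-score of nuclear minus cytoplasmic receptor signal below a set negative limit, without overly bright fluorescence or cell loss, cut at about -3.5 in these data, passing the limit was not always enough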;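 note: z-score of nuclear minus cytoplasmic ring GR-EGFP intensity difference per well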
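Buffer or medium – tet-free medium with charcoal-stripped serum · Signal – automated 10x imaging of fixed Hoechst-stained cells · Also added – dexamethasone agonist, 1.0 µM final, for 30 min · Incubation – induction 48 h, compound 1 h, agonist 30 min · Read-out – GR-EGFP nuclear translocation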
TLR9-MyD88 block: inhibitors of human TLR9-MyD88 binding. Q9NR96+Q99836. CHO BLA complementation TLR9-MyD88, CCF4 FRET ratio. inhibition, % at 4.98 µM. 0.21% of 340,000 active;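 active = inhibition above the mean over all tested compounds plus 3 SD, cut at about 21% in these data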;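 note: 0% = DMSO only wells and 100% = clavulanate BLA inhibitor control wells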
TLR4-MyD88 conf: confirmation of human TLR4-MyD88 binding inhibitors; shares compounds with TLR4 MyD88 comp; HeLa CL3-4 BLA complementation, CCF4 FRET ratio; inhibition, % at 8.4 µM; 50% of 350 active; AID 941;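 active = mean inhibition across three repeat runs above about 25% carried over from the earlier screen, limit read from the data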;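 note: plate controls were DMSO only for no effect and clavulanic acid blocking BLA at full dose for full effect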
BLA inh HeLa: inhibits beta-lactamase activity, counter-screen to TLR4-MyD88 binding inhibitors | shares compounds with TLR4 MyD88 comp | HeLa BLA reporter, CCF4 FRET ratio | inhibition, % at 8.4 µM | 63% of 350 active;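 active = mean inhibition over three repeats above about 26% taken from the earlier screen, limit read from the data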;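 note: HeLa cells stably expressing beta-lactamase reporter as counterscreen for TLR4-MyD88 inhibitors; 0% = DMSO and 100% = clavulanic acid full inhibition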
Starred values were filed as active, the others as inactive; . = no result shown. Shown are actives, neighbours in structure and some others; about 1.6% of the full set was active somewhere.

SMILES	TLR4 MyD88 comp	ABHD5 PLIN5 PPI	NOD2 RIPK2 PPI	B2AR ag	Dynein transport	TLR9-MyD88 block	TLR4-MyD88 conf	BLA inh HeLa
COc1ccc2nc(/C(C#N)=C\c3ccc(C(=O)O)cc3)[nH]c2c1	27.4*	-1.6	16.0	-9.9	0.243	15.7	13.0	27.2*
COc1cc(/C=C(\C#N)c2ccccn2)ccc1OCC(=O)Nc1cccc(C(F)(F)F)c1	-1.4	6.1	-16.9	76.2*	-0.616	6.4	.	.
Cc1cc(C)cc(N=Cc2ccc([N+](=O)[O-])s2)c1	-2.2	-3.8	-4.8	8.6	-2.49	-1.0	.	.
O=C(CCN1CCOCC1)Nc1ccc2c(c1)CCC2	25.1*	-0.3	-4.0	0.4	-0.332	0.0	-0.7	4.0
CCCC(=O)N1CCCC1(C)C(=O)N(C)Cc1cccc2ccccc12 (configuration not stated)	.	2.4	0.4	.	.	.	.	.
CCCCNC(=O)C1=C(N)C(C(=O)Nc2ccc(C)c(S(=O)(=O)N3CCCCC3)c2)SC1=Nc1ccc(C)cc1C (configuration not stated)	-3.8	24.2*	4.6	5.4	-0.153	7.3	.	.
Cc1ccc(S(=O)(=O)NC(C(=O)Oc2ccc3c(C(F)(F)F)cc(=O)oc3c2)c2ccccc2)cc1 (configuration not stated)	38.1*	1.1	-0.1	-7.6	-3.04	2.5	31.4*	62.1*
N#Cc1sc2nc(-c3cccs3)cc(-c3ccc(F)cc3)c2c1N	26.2*	-7.4	12.1	10.1	1.7	26.1*	38.9*	62.5*
CC1(N2CCCCC2)C(=O)c2ccccc2C1=O	2.3	3.6	-2.7	-1.5	0.419	-6.6	.	.
Nc1nccc(N2CCCCC2)n1	.	-1.6	-8.9	.	.	-5.1	.	.
CN(C)C=Nc1c(Br)cc(Br)c2nonc12	25.2*	-26.0	-1.4	10.2	-3.3	6.2	21.2	35.4*
Nc1nc2c(s1)CCc1c-2cnn1-c1ccccc1	-11.1	-29.7	-4.6	25.5	-6.01*	5.3	.	.
CC(=O)c1cccc(NC(=O)C2(C)Cc3c(-c4ccccc4)ccnc3O2)c1 (configuration not stated)	.	3.1	3.6	.	.	.	.	.
C=CCOc1ccc(Cl)cc1-c1noc(-c2csc([C@H]3C[C@H](O)[C@@H](CO)O3)n2)n1	.	5.8	1.7	.	.	.	.	.
Cc1ccc(C)c(NS(=O)(=O)c2ccc(OCC(=O)NCc3ccco3)cc2)c1	26.4*	2.1	2.7	3.0	0.0614	2.5	3.3	1.0
Oc1ccc(Nc2nc3ccccc3nc2Nc2ccc(O)cc2)cc1	10.5	57.2*	14.9	1.1	-3.35	-5.4	.	.
CCOC(=O)C1=CCC(c2ccccc2)N(S(=O)(=O)c2ccccc2C)C1 (configuration not stated)	.	-6.8	-4.5	.	.	.	.	.
Cc1ccc(S(=O)(=O)NC2CCCCCCC2)cc1	.	-0.1	1.8	-0.8	.	-0.7	.	.
Cc1ccc(NC(=O)CN2CCN(C(=O)c3ccco3)CC2)cc1	.	-4.2	5.4	1.0	.	6.2	.	.
Cn1c(C(=O)OCC(=O)NCc2ccco2)cc2sccc21	0.5	23.1*	2.4	-34.5	0.0446	8.8	.	.
CC(=O)Nc1cccc(C(=O)/C=C/c2ccco2)c1	2.6	28.5*	-3.3	-4.1	-0.756	4.5	.	.
CCOc1ccc(NC(=O)/C(C#N)=C/c2ccc(N3CCCC3)c(C)c2)cc1	26.5*	1.4	0.8	-51.9	-1.56	10.7	28.2*	65.0*
Cc1ccc(F)cc1C(=O)N1CCCC(c2cc(C(=O)NCc3ccccc3)no2)C1 (configuration not stated)	.	-3.9	-4.0	.	.	.	.	.
CN(C)c1ccc(/C=N/N=C/c2ccccc2O)cc1	37.5*	1.2	-6.0	6.2	1.25	19.8	57.5*	52.7*
COCCN1C[C@@H](CO)O[C@@H](n2cnc3c(NCc4ccc(F)cc4)ncnc32)C1	.	1.2	-7.4	.	.	.	.	.
SMILES	TLR4 MyD88 comp	ABHD5 PLIN5 PPI	NOD2 RIPK2 PPI	B2AR ag	Dynein transport	TLR9-MyD88 block	TLR4-MyD88 conf	BLA inh HeLa
CCCCCCCn1c2c(c(=N)c3c1CCC3)CCCC2	25.6*	4.0	-6.9	-3.6	2.81	6.7	20.8	25.5*
FC(F)(F)c1cc(Cl)c2nc(-c3ccco3)c(Cc3ccccc3C(F)(F)F)n2c1	.	50.6*	7.5	.	.	.	.	.
O=C(NCCC(=O)N1CCN(S(=O)(=O)c2ccccc2F)CC1)Nc1ccccc1	.	5.3	-5.7	3.6	.	-11.5	.	.
Cc1ccc(NC(=S)Nc2ccc3nc(-c4ccccn4)c(-c4ccccn4)nc3c2)cc1C	0.6	-19.4	31.8*	10.5	0.104	14.2	.	.
CCCCCCn1c(=O)[nH]c2nc3cc(N)ccc3nc2c1=O	25.1*	.	.	.	0.19	.	29.6*	45.3*
Cc1ccc(NC(=S)c2nc3ccccc3[nH]2)c(C)c1	4.0	-10.5	-17.4	-9.4	-0.256	-5.0	.	.
CC(=O)C1=NN(c2ccccc2)C(c2cccs2)N1c1ccccc1 (configuration not stated)	26.8*	.	.	.	-0.705	.	5.4	14.5
CCOc1ccc(NC(=O)CSC2=NN3CCCC(=O)N=C3S2)cc1	.	1.6	-1.5	-8.9	.	2.7	.	.
O=C1NC(Cc2ccccc2)C(=O)N1Cc1ccccc1 (configuration not stated)	.	1.2	-8.2	3.0	.	-2.3	.	.
CC[n+]1ccccc1/C=C/c1ccc(N(C)C)cc1	7.4	4.8	0.8	-341.8	-0.575	-6.1	.	.
Cc1ccsc1CN(C)C(=O)CN1C(=O)NC2(CCCCC2C)C1=O (configuration not stated)	.	5.2	-2.6	0.8	.	1.9	.	.
Cc1nnc(NC(=O)CCS(=O)(=O)c2ccccc2)s1	.	-2.7	1.8	-4.6	.	-3.0	.	.
CCc1ccc(/C(C)=N/NC(=O)c2ccccn2)cc1	-8.8	-2.8	-0.4	-11.0	0.554	-13.3	.	.
COc1ccc(-c2nc(C#N)c(NCCN(C)C)o2)cc1	27.0*	4.5	3.6	-1.3	0.0796	-0.8	-7.4	3.2
CC(=O)NS(=O)(=O)c1ccc(NC(=S)NC(=O)COc2ccccc2C)cc1	33.6*	-3.6	-12.3	5.7	1.56	-1.2	-12.9	7.1
Cc1ccc(NC(=O)c2cccc(S(=O)(=O)N3CCc4ccccc4C3)c2)nc1	.	3.0	-3.5	-3.5	.	-5.2	.	.
CCN(CC(=O)Nc1cc(Cl)ccc1C)C(=O)C1COc2ccccc2O1 (configuration not stated)	.	1.4	1.5	-2.9	.	-1.9	.	.
COc1cc(/C=C/C(=O)N2C(=O)c3cccc(N)c3C2=O)cc(OC)c1OC	4.8	3.2	1.6	36.6	-0.316	0.0	.	.
